The values that follow come from ChEMBL document CHEMBL4270616, “Asymmetrical meta-methoxylated diarylpentanoids: Rational design, synthesis and anti-cancer evaluation in-vitro” (Eur J Med Chem, 2018).

Assay [1] has as its system SW-620. In words: Anticlonogenic activity against human SW620 cells assessed as colony formation at 1.25 uM after 10 days by crystal violet staining based imaging analysis (reference value: 100%). It is filed as functional. An outline of the steps:
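SW620 cells seeded at 1000 cells/well in DMEM, left overnight at 37°C, 5% CO2, then exposed to compound for ten days with drug-containing medium renewed every three days. Cells were PBS-washed, fixed in 4% paraformaldehyde for 15 min, stained with 0.5% (w/v) crystal violet for 10 min, air-dried, photographed, and colonies quantified by image analysis.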

Another assay has as its system HT-1080. In words: Cytotoxicity against human HT1080 cells assessed as inhibition of cell proliferation at 20 uM after 72 hrs by MTT assay relative to control. The assay is classed as functional. The conditions noted are these: HT-1080, 72 h. An outline of the steps:
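Single-concentration screen at 20 μM with 72 h exposure in DMEM with 10% FBS, final DMSO 0.1%. Read-out was MTT (5 mg/mL, 4 h, 37°C), DMSO solubilisation and absorbance at 570 nm, expressed as percent inhibition. Lines reaching a threshold percentage went on to IC50 determination.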

The subject of assay [2] is SW-620. Nature of the assay: Induction of apoptosis in human SW620 cells assessed as late apoptotic cells at 10 uM after 72 hrs by Annexin V-FITC/propidium iodide staining based flow cytometry (reference value: 0.29%). It is filed as functional.
Assay [3] deals with SW-620. Nature of the assay: Induction of apoptosis in human SW620 cells assessed as late apoptotic cells at 2.5 uM after 72 hrs by Annexin V-FITC/propidium iodide staining based flow cytometry (reference value: 0.29%). It is filed as functional.
The subject of assay [4] is SW-620. In words: Induction of apoptosis in human SW620 cells assessed as early apoptotic cells at 1.25 uM after 72 hrs by Annexin V-FITC/propidium iodide staining based flow cytometry (reference value: 2.1%). The assay is classed as functional.
For assay [5], the system named is SW-620. Nature of the assay: Induction of apoptosis in human SW620 cells assessed as late apoptotic cells at 2.5 uM after 24 hrs by Annexin V-FITC/propidium iodide staining based flow cytometry (reference value: 0.43%). The assay is classed as functional.
The test system of assay [6] is SW-620. In words: Induction of apoptosis in human SW620 cells assessed as necrotic cells at 5 uM after 24 hrs by Annexin V-FITC/propidium iodide staining based flow cytometry (reference value: 0.15%). It is filed as functional.
Another assay deals with A549. Nature of the assay: Cytotoxicity against human A549 cells after 72 hrs by MTT assay. It is filed as functional, cell-based. To be noted: A549, 72 h. An outline of the steps:
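Tumour lines kept in DMEM with 10% FBS and 1% penicillin/streptomycin at 37°C, 5% CO2. Seeded at 1500-5000 cells/well by doubling time and size, 24 h, then compound in DMSO-containing medium (final DMSO 0.1%) for 72 h. MTT (5 mg/mL) 4 h at 37°C, DMSO solubilisation, absorbance at 570 nm.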

For assay [7], the system named is SW-620. In words: Induction of apoptosis in human SW620 cells assessed as early apoptotic cells at 10 uM after 48 hrs by Annexin V-FITC/propidium iodide staining based flow cytometry (reference value: 2.75%). It is filed as functional.
The test system of assay [8] is SW-620. In words: Induction of apoptosis in human SW620 cells assessed as late apoptotic cells at 2.5 uM after 48 hrs by Annexin V-FITC/propidium iodide staining based flow cytometry (reference value: 0.2%). The assay is classed as functional.
The subject of assay [9] is SW-620. Nature of the assay: Induction of apoptosis in human SW620 cells assessed as live cells at 10 uM after 72 hrs by Annexin V-FITC/propidium iodide staining based flow cytometry (reference value: 97.34%). It is filed as functional.

Each structure is given as a SMILES string.

As for `COc1ccc(/C=C2\CCC/C(=C\c3cc(OC)c(OC)c(OC)c3)C2=O)cc1OC`, the Activity in the assay on SW-620 [1] is on record as 0.5%; in the assay on SW-620 [2], 94.51%; in the assay with SW-620 [3] it was 17.24%; in the assay with SW-620 [4], 4.06%; with SW-620 [5], 1%; in the assay with SW-620 [6], 0.36%. The figures for the Activity in the assay with SW-620 [7], in the assay with SW-620 [8] and with SW-620 [9] were 0.37%, 6.7% and 2.37%, respectively. Further, in the assay with HT-1080, the inhibition at 20 µM is above 50%. The molecule also had an IC50 in the assay on A549 of 2.9 µM.

In the case of `COc1ccc(/C=C2\CCC/C(=C\c3cccc(O)c3)C2=O)cc1OC`, the Activity in the assay with SW-620 [1] amounted to 0.8%; in the assay with SW-620 [2], 95.18%; in the assay with SW-620 [3] it was 4.57%; with SW-620 [4], 5.22%; with SW-620 [5], 0.64%; in the assay with SW-620 [6], 0.35%. In addition, the values for the Activity in the assay with SW-620 [7], in the assay with SW-620 [8] and in the assay with SW-620 [9] were 9.84%, 3.83% and 2.19%, respectively. The inhibition at 20 µM in the assay with HT-1080 was above 50%. Moreover, half-maximal inhibition in the assay on A549 (IC50) was put at 4.3 µM.
